The source made the active and inactive calls. The rule behind the calls is not given here.
Experiments:
[1] = test system: Hs-578T; experiment: Growth inhibition against human Hs-578T cells incubated for 48 hrs by sulforhodamine B assay; type: functional
[2] = test system: DU-145; experiment: Antiproliferative activity against human DU-145 cells assessed as cell growth inhibition by measuring lethal concentration incubated for 48 hrs by sulforhodamine B assay; type: functional; details: read-out: LC50 (the source's name)
[3] = test system: EKVX; experiment: Antiproliferative activity against human EKVX cells assessed as cell growth at 0.00000001 M incubated for 48 hrs by SRB assay relative to control; type: functional; details: dose 10 nM, read-out: Activity
How it was run: (§1)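 NCI-60 five-dose screen (10^-4 to 10^-8 M). Cells grown in RPMI 1640 with 5% FBS and 2 mM L-glutamine, plated at 5,000-40,000 cells/well and preincubated 24 h. Drug given from DMSO stock, then 48 h at 37 °C, 5% CO2. For adherent lines, cells fixed with cold TCA, SRB-stained and read at 515 nm. Percent growth taken against time-zero and untreated control.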

[4] = test system: OVCAR-3; experiment: Growth inhibition against human OVCAR-3 cells assessed as total growth inhibitory concentration incubated for 48 hrs by sulforhodamine B assay; type: functional
[5] = test system: SK-MEL-2; experiment: Antiproliferative activity against human SK-MEL-2 cells assessed as cell growth at 0.000001 M incubated for 48 hrs by SRB assay relative to control; type: functional; details: read-out: Activity
[6] = test system: HT-29; experiment: Antiproliferative activity against human HT-29 cells assessed as cell growth at 0.000001 M incubated for 48 hrs by SRB assay relative to control; type: functional; details: read-out: Activity; how it was run: as §1
[7] = test system: MDA-MB-468; experiment: Growth inhibition against human MDA-MB-468 cells incubated for 48 hrs by sulforhodamine B assay; type: functional
[8] = test system: A498; experiment: Antiproliferative activity against human A498 cells assessed as cell growth at 0.0001 M incubated for 48 hrs by SRB assay relative to control; type: functional; details: read-out: Activity
How it was run: (§2)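 NCI-60 five-dose screen over 10^-4–10^-8 M (10-fold dilutions). Cells grown in RPMI 1640 with 5% FBS and 2 mM L-glutamine, seeded at 5,000–40,000 cells/well and preincubated 24 h. Drug from DMSO stock, 48 h at 37 °C, 5% CO2. Adherent cells TCA-fixed and stained with 0.4% SRB; A515 read. Percent growth = (Ti−Tz)/(C−Tz)×100, or (Ti−Tz)/Tz×100 when Ti<Tz.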

[9] = test system: HCC 2998; experiment: Antiproliferative activity against human HCC 2998 cells assessed as cell growth at 0.00000001 M incubated for 48 hrs by SRB assay relative to control; type: functional; details: dose 10 nM, read-out: Activity; how it was run: as §1
[10] = test system: SF-295; experiment: Antiproliferative activity against human SF-295 cells assessed as cell growth at 0.0000001 M incubated for 48 hrs by SRB assay relative to control; type: functional; details: dose 100 nM, read-out: Activity
[11] = test system: U-251; experiment: Antiproliferative activity against human U-251 cells assessed as cell growth at 0.0000001 M incubated for 48 hrs by SRB assay relative to control; type: functional; details: dose 100 nM, read-out: Activity
[12] = test system: DU-145; experiment: Antiproliferative activity against human DU-145 cells assessed as cell growth at 0.0000001 M incubated for 48 hrs by SRB assay relative to control; type: functional; details: dose 100 nM, read-out: Activity; how it was run: as §2
[13] = test system: HL-60; experiment: Growth inhibition against human HL-60 cells assessed as total growth inhibitory concentration incubated for 48 hrs by sulforhodamine B assay; type: functional
[14] = test system: SF-539; experiment: Antiproliferative activity against human SF-539 cells assessed as cell growth at 0.0000001 M incubated for 48 hrs by SRB assay relative to control; type: functional; details: dose 100 nM, read-out: Activity
[15] = test system: Calf thymus DNA; experiment: Binding affinity to calf thymus DNA assessed as intercalation by measuring decrease in DNA intensity by circular dichroism spectroscopy; type: nucleic-acid assay; details: Bos taurus
[16] = test system: SK-OV-3; experiment: Antiproliferative activity against human SK-OV-3 cells assessed as cell growth inhibition by measuring lethal concentration incubated for 48 hrs by sulforhodamine B assay; type: functional; details: read-out: LC50 (the source's name)
[17] = test system: SR; experiment: Antiproliferative activity against human SR cells assessed as cell growth inhibition by measuring lethal concentration incubated for 48 hrs by sulforhodamine B assay; type: functional; details: read-out: LC50 (the source's name)
How it was run: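 NCI-60 five-dose screen (10^-4 to 10^-8 M, 10-fold dilutions; DMSO stocks). Cells in RPMI 1640 with 5% FBS and 2 mM L-glutamine, preincubated 24 h, then exposed 48 h at 37 °C, 5% CO2. Fixed with cold TCA, stained with 0.4% SRB, absorbance read at 515 nm. Time-zero plates used as reference. LC50 taken from [(Ti-Tz)/Tz]×100 […].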

[18] = test system: EKVX; experiment: Antiproliferative activity against human EKVX cells assessed as cell growth at 0.000001 M incubated for 48 hrs by SRB assay relative to control; type: functional; details: read-out: Activity; how it was run: as §1
[19] = test system: HOP-92; experiment: Growth inhibition against human HOP-92 cells assessed as total growth inhibitory concentration incubated for 48 hrs by sulforhodamine B assay; type: functional
[20] = test system: A549; experiment: Antiproliferative activity against human A549 cells assessed as cell growth at 0.00000001 M incubated for 48 hrs by SRB assay relative to control; type: functional; details: dose 10 nM, read-out: Activity; how it was run: as §2
[21] = test system: MDA-MB-231; experiment: Growth inhibition against human MDA-MB-231 cells assessed as total growth inhibitory concentration incubated for 48 hrs by sulforhodamine B assay; type: functional
[22] = test system: EKVX; experiment: Growth inhibition against human EKVX cells incubated for 48 hrs by sulforhodamine B assay; type: functional
[23] = test system: NCI/ADR-RES; experiment: Antiproliferative activity against human NCI/ADR-RES cells assessed as cell growth at 0.00001 M incubated for 48 hrs by SRB assay relative to control; type: functional; details: read-out: Activity
[24] = test system: MCF7; experiment: Antiproliferative activity against human MCF7 cells assessed as cell growth at 0.0000001 M incubated for 48 hrs by SRB assay relative to control; type: functional; details: dose 100 nM, read-out: Activity
[25] = test system: SW-620; experiment: Antiproliferative activity against human SW620 cells assessed as cell growth at 0.00000001 M incubated for 48 hrs by SRB assay relative to control; type: functional; details: dose 10 nM, read-out: Activity
[26] = test system: NCI-H460; experiment: Antiproliferative activity against human NCI-H460 cells assessed as cell growth at 0.0001 M incubated for 48 hrs by SRB assay relative to control; type: functional; details: read-out: Activity
[27] = test system: Hs-578T; experiment: Antiproliferative activity against human Hs-578T cells assessed as cell growth at 0.000001 M incubated for 48 hrs by SRB assay relative to control; type: functional; details: read-out: Activity
How it was run: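 NCI-60 five-dose mode, 10^-4 to 10^-8 M in 10-fold steps. RPMI 1640, 5% FBS, 2 mM L-glutamine; 24 h preincubation, then 48 h drug exposure at 37 °C. Stocks in DMSO at 400× the top concentration, diluted in medium with gentamicin. TCA fixation, SRB staining, absorbance at 515 nm. Percent growth from time-zero (Tz), control (C) and test (Ti) readings.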

[28] = test system: KM12; experiment: Antiproliferative activity against human KM12 cells assessed as cell growth inhibition by measuring lethal concentration incubated for 48 hrs by sulforhodamine B assay; type: functional; details: read-out: LC50 (the source's name)
[29] = test system: SK-MEL-5; experiment: Antiproliferative activity against human SK-MEL-5 cells assessed as cell growth at 0.00000001 M incubated for 48 hrs by SRB assay relative to control; type: functional; details: dose 10 nM, read-out: Activity
[30] = test system: SK-MEL-5; experiment: Antiproliferative activity against human SK-MEL-5 cells assessed as cell growth at 0.000001 M incubated for 48 hrs by SRB assay relative to control; type: functional; details: read-out: Activity
[31] = test system: A549; experiment: Antiproliferative activity against human A549 cells assessed as cell growth at 0.00001 M incubated for 48 hrs by SRB assay relative to control; type: functional; details: read-out: Activity; how it was run: as §2

| SMILES | GI50 [1] | CC50 [2] | growth at 0.01 µM [3] | TGI [4] | growth at 1 µM [5] | growth at 1 µM [6] | GI50 [7] | growth at 100 µM [8] | growth at 0.01 µM [9] | growth at 0.1 µM [10] | growth at 0.1 µM [11] | growth at 0.1 µM [12] | TGI [13] | growth at 0.1 µM [14] | Activity [15] | CC50 [16] | CC50 [17] | growth at 1 µM [18] | TGI [19] | growth at 0.01 µM [20] | other results |
| --- | --- | --- | --- | --- | --- | --- | --- | --- | --- | --- | --- | --- | --- | --- | --- | --- | --- | --- | --- | --- | --- |
| COc1ccc(-c2cn3ccnc3c(-c3ccc4ncn(C5CCCCC5)c4c3)n2)cc1 | 1.16 µM | > 100 µM | 87% | > 100 µM | 49% | 20% | 0.863 µM | 24% | 97% | 91% | 104% | 102% | 5.05 µM | 97% | Active | > 100 µM | > 100 µM | 73% | > 100 µM | 102% | TGI [21]: > 100 µM; GI50 [22]: 3.04 µM; growth at 10 µM [23]: -4%; growth at 0.1 µM [24]: 92%; growth at 0.01 µM [25]: 98%; growth at 100 µM [26]: 5%; growth at 1 µM [27]: 53%; CC50 [28]: > 100 µM; growth at 0.01 µM [29]: 98%; growth at 1 µM [30]: 41%; growth at 10 µM [31]: 14% |
| c1ccc(Cn2cnc3ccc(-c4nc(-c5ccc6c(c5)ncn6C5CCCCC5)cn5ccnc45)cc32)cc1 | 2.71 µM | > 100 µM | 89% | 5.79 µM | 90% | 88% | 1.92 µM | -83% | 94% | 92% | 107% | 98% | 6.65 µM | 92% | Active | > 100 µM | > 100 µM | 76% | 2.62 µM | 105% | TGI [21]: 3.69 µM; GI50 [22]: 1.75 µM; growth at 10 µM [23]: -30%; growth at 0.1 µM [24]: 90%; growth at 0.01 µM [25]: 100%; growth at 100 µM [26]: -24%; growth at 1 µM [27]: 88%; CC50 [28]: > 100 µM; growth at 0.01 µM [29]: 101%; growth at 1 µM [30]: 80%; growth at 10 µM [31]: -46% |

From ChEMBL document CHEMBL5247578, “Effective synthesis of benzimidazoles-imidazo[1,2-a]pyrazine conjugates: A comparative study of mono-and bis-benzimidazoles for antitumor activity” (Eur J Med Chem, 2019)
